# Legend:
# KLF5 [1] = experiment: Western blot of endogenous KLF5 levels in IEC-6 cells; assay type: cell-based, rat; conditions: wide range of concentrations
# [2] = test system: NCI-60 panel of human cancer cell lines; experiment: NCI-60 panel screen; assay type: cell-based; conditions: 10 µM
# DLD-1 cells = experiment: Cell viability assay; assay type: cell-based, human; conditions: 48 h; for effect on proliferation of DLD-1 cells: various concentrations
# Summary of the method: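 DLD-1 cells were plated at 10⁴ per well in 96-well plates. They were dosed at once with increasing concentrations of test compound in DMSO (final 0.4%) or with DMSO alone. After 48 h, viability was read by Cell-Titer Glo luminescence. The DMSO control was set to 100%. Runs were done in triplicate, and IC50 came from a nonlinear sigmoidal dose-response fit.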
# [3] = test system: KM12 colon cancer cell line; experiment: NCI-60 panel screen, KM12; assay type: cell-based, human; conditions: 10 µM, cell line highly expressing KLF5
# leukemia cell lines = experiment: NCI-60 panel screen, leukemia lines; assay type: cell-based, human; conditions: 10 µM
# EGR1 = experiment: Western blot of EGR1 in DLD-1 cells; assay type: cell-based, human; conditions: DLD-1, 10 µM, 24 h
# Summary of the method: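 DLD-1 cells were seeded at 2 × 10⁵ per well in 1 ml medium. At 24 h after seeding they were given test compound in DMSO or DMSO alone for 24 h. Lysates were made in Laemmli buffer, separated by polyacrylamide gel electrophoresis and transferred to nitrocellulose. Membranes were probed with rabbit anti-EGR1, and scanned films were quantified by densitometry.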
# KLF5 [4] = experiment: Western blot of endogenous KLF5 protein levels in DLD-1 cells; assay type: cell-based, human; conditions: 24 h; for effect on endogenous KLF5 levels: DLD-1, 10 µM
# Summary of the method: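 DLD-1 cells were seeded at 2 × 10⁵ per well in 1 ml medium. At 24 h after seeding they were treated with 5 or 10 µM test compound in DMSO, or with DMSO alone, for 24 h. Cells were lysed in Laemmli buffer, run on polyacrylamide gel and transferred to nitrocellulose. Blots were probed with rabbit polyclonal anti-KLF5 (residues 95–111) and mouse monoclonal anti-β-actin, and scanned films were quantified by densitometry.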
Structure (SMILES),effect on endogenous KLF5 levels in IEC-6 cells (KLF5 [1]),effect on proliferation of DLD-1 cells (DLD-1 cells),effect on EGR1 (EGR1),effect on endogenous KLF5 levels (KLF5 [4]),also measured
CN(C(=O)COC(=O)/C=C/c1cccc([N+](=O)[O-])c1)C1CCS(=O)(=O)C1 (stereo not shown) [CID 5951923],neither CIDs 4395011 nor 5951923 reduced endogenous KLF5 levels,inhibited proliferation of DLD-1 cells in a dose-dependent manner,downregulated EGR1,–,potency of inhibition in NCI-60 panel [2]: potency was weak; inhibition of KM12 colon cancer cell line [3]: poor inhibition; inhibition of leukemia cell lines (leukemia cell lines): inhibition in a number of leukemia cell lines
C[C@@H]1O[C@@H](O[C@H]2C[C@@H](O)[C@]3(CO)[C@H]4[C@H](O)C[C@]5(C)[C@@H](C6=CC(=O)OC6)CC[C@]5(O)[C@@H]4CC[C@]3(O)C2)[C@H](O)[C@H](O)[C@H]1O [compound 439501],–,inhibited proliferation of DLD-1 cells in a dose-dependent manner,–,–,"inhibitory effect on KLF5 levels relative to the other three tested compounds (KLF5 [4]; DLD-1, 5 and 10 µM): more pronounced; IC50 (DLD-1 cells; read-out: IC50 for DLD-1 proliferation (cell viability), Cell-Titer Glo): 46 nM"
CC1=CCCC2(C)C(CCC2(O)CN(CCc2cccs2)S(=O)(=O)c2cccs2)c2ccc(cc2C(=O)Cc2c(F)cccc2Cl)CC(O)CC1 (stereo not shown) [compound 4395011],neither CIDs 4395011 nor 5951923 reduced endogenous KLF5 levels,–,–,–,–
CN(C(=O)CNC(=O)/C=C/c1cccc([N+](=O)[O-])c1)C1CCS(=O)(=O)C1 (stereo not shown) [compound 46931037],–,–,downregulated EGR1,similarly affect KLF5 protein levels,–
CN(C(=O)CNC(=O)/C=C/c1cccc(Cl)c1)C1CCS(=O)(=O)C1 (stereo not shown) [compound 46931043],–,–,–,similarly affect KLF5 protein levels,–
